In ChEMBL document CHEMBL3526003, “Pharmacokinetics of the monohydroxy derivative of oxcarbazepine and its enantiomers after a single intravenous dose given as racemate compared with a single oral dose of oxcarbazepine” (Drug Metab Dispos, 2011):
One block for each molecule: values may come before it.

Key:
[1] = Renal clearance in human at 250 mg, iv administered as single dose by high-performance liquid chromatography; type: ADME, organism-based, Kidney; settings: in vivo
Procedure, shortened: (§1)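 Pilot ascending-dose study: one subject per level received single intravenous racemic MHD (150, 200, 250 mg). Urine was pooled 0–72 h, and unchanged drug was measured by HPLC as percent of dose excreted. Renal clearance was the amount excreted unchanged divided by plasma AUC.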

[2] = AUC (0 to 72 hrs) in human at 150 mg, iv administered as single dose by high-performance liquid chromatography; type: ADME, organism-based; design: dose 150 mg, time < 72 hr, route intravenous; settings: plasma
Procedure, shortened: (§2)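 Pilot ascending-dose study: one healthy subject per level received 150, 200 or 250 mg racemic MHD intravenously as a single dose. Plasma was sampled to 72 h and assayed by non-enantioselective and enantioselective HPLC. AUC(0-72h) was computed by the linear trapezoidal method.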

[3] = Total plasma clearance in human at 150 mg, iv administered as single dose by high-performance liquid chromatography; type: ADME, organism-based
Procedure, shortened: (§3)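 Pilot study: single intravenous racemic MHD at 150, 200 or 250 mg, one subject per dose. Plasma was sampled to 72 h and analysed by HPLC. Total plasma clearance was computed as Dose/AUC, with AUC from the linear trapezoidal rule.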

[4] = Drug excretion in human urine assessed as total amount of drug eliminated at 150 mg, iv administered as single dose measured for 72 hrs post-dose by high-performance liquid chromatography; type: ADME, organism-based; settings: read-out: Ae; procedure, shortened: as §1
[5] = Drug excretion in human urine assessed as total amount of drug eliminated at 250 mg, iv administered as single dose measured for 72 hrs post-dose by high-performance liquid chromatography; type: ADME, organism-based; settings: read-out: Ae; procedure, shortened: as §1
[6] = Drug excretion in human urine assessed as total amount of drug eliminated at 200 mg, iv administered as single dose measured for 72 hrs post-dose by high-performance liquid chromatography; type: ADME, organism-based; settings: read-out: Ae; procedure, shortened: as §1
[7] = AUC (0 to 72 hrs) in human at 250 mg, iv administered as single dose by high-performance liquid chromatography; type: ADME, organism-based; design: dose 250 mg, time < 72 hr, route intravenous; settings: plasma; procedure, shortened: as §2
[8] = AUC in human at 250 mg, iv administered as infusion over 30 mins by non-enantiospecific assay based high-performance liquid chromatography; type: ADME, organism-based; design: time < 0.5 hr, dose 250 mg, route intravenous; settings: plasma
Procedure, shortened: (§4)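 Crossover of 12 healthy adults: 250 mg racemic MHD infused intravenously over 30 min versus a 300 mg oral tablet, with at least one week of washout. Plasma MHD was measured by non-enantioselective HPLC-UV at 210 nm after C18 solid-phase extraction (LOQ 0.1 µmol/L). Bioavailability f was the dose-corrected ratio of oral to intravenous AUC.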

[9] = Renal clearance in human at 150 mg, iv administered as single dose by high-performance liquid chromatography; type: ADME, organism-based, Kidney; settings: in vivo; procedure, shortened: as §1
[10] = Total plasma clearance in human at 200 mg, iv administered as single dose by high-performance liquid chromatography; type: ADME, organism-based; procedure, shortened: as §3
[11] = Renal clearance in human at 200 mg, iv administered as single dose by high-performance liquid chromatography; type: ADME, organism-based, Kidney; settings: in vivo; procedure, shortened: as §1
[12] = Total plasma clearance in human at 250 mg, iv administered as single dose by high-performance liquid chromatography; type: ADME, organism-based; procedure, shortened: as §3
[13] = AUC (0 to 72 hrs) in human at 200 mg, iv administered as single dose by high-performance liquid chromatography; type: ADME, organism-based; design: dose 200 mg, time < 72 hr, route intravenous; settings: plasma; procedure, shortened: as §2
[14] = Tmax in human treated with monohydroxy derivative of OXC at 250 mg, iv administered as infusion over 30 mins by high-performance liquid chromatography; type: ADME, organism-based; settings: in vivo
Procedure, shortened: (§5)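 Healthy adults (6 male, 6 female) in an open randomized two-way crossover with at least one week washout. Venous heparinized plasma was sampled at 0, 5, 10, 15, 20, 25 and 30 min and at 1-72 h after the start of infusion, and stored at -80 C. Analytes were measured by non-enantioselective and enantioselective HPLC. Tmax is the observed time of peak concentration, reported as a median.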

[15] = Cmax in human treated with monohydroxy derivative of OXC at 250 mg, iv administered as infusion over 30 mins by high-performance liquid chromatography; type: ADME, organism-based; design: dose 250 mg, route intravenous; settings: in vivo; procedure, shortened: as §5
Plasma = experiment: Drug level in human plasma at 400 mg, po; type: ADME, cell-free
[16] = Cmax in human at 300 mg, po administered as one-film coated tablet by high-performance liquid chromatography; type: ADME, organism-based; design: dose 300 mg, route oral; settings: in vivo
Procedure, shortened: (§6)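 Healthy adults (6 male, 6 female), single 300 mg film-coated tablet by mouth, fasting, in a randomized two-way crossover with at least one week of washout. Venous heparinized blood was drawn at 0–72 h. Plasma was separated at 2200 g and stored at -80 °C. Non-enantioselective and enantioselective HPLC were used. Cmax/tmax were the observed peak; AUC was by linear trapezoidal rule.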

[17] = Tmax in human at 300 mg, po administered as one-film coated tablet by high-performance liquid chromatography; type: ADME, organism-based; settings: in vivo; procedure, shortened: as §6
[18] = AUC in human at 300 mg, po administered as one-film coated tablet by high-performance liquid chromatography; type: ADME, organism-based; settings: plasma; procedure, shortened: as §6
[19] = Oral bioavailability in human at 300 mg administered as one-film coated tablet by non-enantiospecific assay based high-performance liquid chromatography; type: ADME, organism-based; settings: in vivo; procedure, shortened: as §4
[20] = Terminal half life in human urine treated with oxcarbazepine at 300 mg, po administered as one-film coated tablet by high-performance liquid chromatography; type: ADME, organism-based; settings: read-out: beta t1/2 (converted)
Procedure, shortened: (§7)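 300 mg oral tablet given to 12 healthy adults. Urine was collected in fractions up to 72 h and kept at 2–8 °C, then frozen at -20 °C. Analytes were measured by HPLC before and after β-glucuronidase hydrolysis (pH 6.7, 37 °C, about 15 h). Renal clearance was Ae/plasma AUC. Urinary terminal half-life came from log-linear slopes between 4–18 h and 40–64 h.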

[21] = Terminal half life in human urine treated with monohydroxy derivative of OXC at 250 mg, iv administered as infusion over 30 mins by high-performance liquid chromatography; type: ADME, organism-based; settings: read-out: beta t1/2 (converted)
Procedure, shortened: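 250 mg racemic MHD infused intravenously over 30 min to 12 healthy adults. Plasma was drawn at 0 to 30 min and up to 72 h, and urine was fractionated to 72 h. Enantioselective HPLC was used. Renal clearance was Ae/AUC; Vss was CL_T·MRT (AUMC/AUC). Urinary half-life came from log-linear slopes between 4–18 h and 40–64 h.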

[22] = Drug excretion in human urine assessed as total amount of drug eliminated treated with oxcarbazepine at 300 mg, po administered as one-film coated tablet by high-performance liquid chromatography; type: ADME, organism-based; settings: read-out: Ae; procedure, shortened: as §7

CL renal [1]: 25 mL/min | AUC(0-t) at 72 h [2]: 109 µM·h | clearance [3]: 90 mL/min | AUC(0-t) at 72 h [7]: 280 µM·h | AUC at 0.5 h [8]: 261 µM·h | CL renal [9]: 21.8 mL/min | clearance [10]: 92 mL/min | CL renal [11]: 28.3 mL/min | clearance [12]: 58.5 mL/min | AUC(0-t) at 72 h [13]: 142 µM·h
SMILES: NC(=O)N1c2ccccc2CC(O)c2ccccc21 (racemic) [LICARBAZEPINE]
dose excreted at 72 h [4]: 24.3% | dose excreted at 72 h [5]: 42.8% | dose excreted at 72 h [6]: 30.7%

Tmax [14]: 0.5 h | Cmax [15]: 80 nM | Drug uptake (Plasma): 2% | Cmax [16]: 2000 nM | Tmax [17]: 1 h | AUC [18]: 6.8 µM·h | bioavailability [19]: 99%
SMILES: NC(=O)N1c2ccccc2CC(=O)c2ccccc21 [OXCARBAZEPINE]

half-life [20]: 10.8 h | half-life [21]: 9.9 h
SMILES: NC(=O)N1c2ccccc2C[C@H](O[C@@H]2O[C@H](C(=O)O)[C@@H](O)[C@H](O)[C@H]2O)c2ccccc21
dose excreted [22]: 38.8%
